Test results reported in publication PMC6401406 (Theranostics, 2019).
Like-named read-outs stand apart in the source and are kept apart here.

Key:
[1] = type: in vivo, Sprague-Dawley rats; settings: for Tmax: male, Sprague-Dawley, rat, iv, 30 mg/kg
Procedure, shortened: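 Male 8-week-old Sprague-Dawley rats were acclimated ≥1 week, fasted 12 h, then given a single i.v. 30 mg kg-1 dose. Lung, liver, kidney, spleen, heart and heparinized plasma were collected at 0, 10, 30, 60, 120 and 240 min. Organs were saline-washed and stored at -80 °C. Sections underwent MALDI MSI with internal-standard correction; homogenates underwent LC-MS/MS. Identity was confirmed by accurate mass and tandem MS. Mean ± SD, three animals.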

[2] = cited from earlier work
[3] = cited from earlier work; remark: listed apart in the source

Molecule | Tmax ([1]; kidney) [min] | Tmax ([1]; liver) [min] | Tmax ([1]; lung) [min] | Distribution within kidney ([1]; rat kidney, 60 min post-dose, 3D MALDI imaging) | Half-life (t1/2) in blood versus heart ([2]; after i.v. administration) | Uptake efficiency in spleen versus other tissues [2] | Tmax in spleen ([2]; post-dose, spleen) [min] | Relatively non-toxic dose [3] | Time of maximum concentration of demethylated metabolite in liver ([1]; rat liver after i.v. tetrandrine 30 mg kg^-1) [h] | Detection of metabolite in liver tissue ([1]; rat liver after i.v. tetrandrine, MALDI MSI, accurate mass and tandem MS)
COc1ccc2cc1Oc1ccc(cc1)C[C@H]1c3cc(c(OC)cc3CCN1C)Oc1c(OC)c(OC)cc3c1[C@H](C2)N(C)CC3 [tetrandrine, Tetrandrine] | 30 | 120 | 10 | mainly distributed in the cortex of kidney | generally similar | higher in spleen than other tissues | 270 | up to 90 mg kg^-1 body weight | – | –
demethylated tetrandrine | – | – | – | – | – | – | – | – | 4 | detected
